For one series, the system named is Blood. The series can be described thus: Drug uptake in overnight fasted Sprague-Dawley rat blood at 0.7 to 1.4 MBq, iv at 120 mins. The format is ADME, organism-based. The settings on record: in vivo, 2 h. Summed up:
(§1)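 Overnight-fasted female Sprague-Dawley rats under isoflurane received the [18F] tracer in 0.5–1.0% BSA/saline by tail vein. POCA group: 30 mg/kg i.p. 2 h before tracer. Tissues were excised at 30 or 120 min, weighed and gamma-counted with decay correction. Uptake = % dose kg/g, i.e. CPM tissue × body wt (kg) × 100 / (tissue wt (g) × CPM dose). n = 5–6.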

In series [1] the test system is Heart. Put plainly: Drug uptake in overnight fasted Sprague-Dawley rat heart at 0.7 to 1.4 MBq, iv at 30 mins. Format: ADME, organism-based. Particulars: in vivo, 0.5 h; call rule not given here. In a few lines:
(§2)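 Female rats fasted overnight, under isoflurane (3.5% induction, 1.5% maintenance). 18F-labelled tracer formulated in 0.5–1.0% BSA/saline, injected via tail vein. Tissues harvested at 30 or 120 min, weighed, gamma-counted, decay-corrected. Uptake expressed as % dose kg/g, i.e. tissue CPM × body wt (kg) × 100 / (tissue wt (g) × dose CPM). POCA groups received 30 mg/kg i.p. 2 h before tracer. n = 5–6.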

A further series deals with Liver. The series can be described thus: Biodistribution in overnight fasted Sprague-Dawley rat liver aqueous fraction at 0.7 to 1.4 MBq, iv preincubated with POCA for 2 hrs before compound administration measured at 30 mins post treatment by Folch-type extraction method. The format is ADME, organism-based. Particulars: in vivo, 0.5 h. Summed up:
(§3)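 Female Sprague-Dawley rats, fasted overnight, under isoflurane (3.5% induction, 1.5% maintenance). [18F] tracer in 0.5–1.0% BSA/saline was given by tail vein. POCA group: 30 mg/kg i.p. 120 min before tracer. About 0.5 g tissue was homogenized and sonicated in chloroform/methanol (2:1) at 0 °C, then 40% urea and 5% H2SO4 were added and spun 10 min at 1,800 g. Aqueous, organic and pellet fractions were counted as % of total.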

For series [2], the system named is Muscle tissue. The series can be described thus: Biodistribution in overnight fasted Sprague-Dawley rat muscle aqueous fraction at 0.7 to 1.4 MBq, iv at 30 mins by Folch-type extraction method. The format is ADME, organism-based. The settings on record: in vivo, 0.5 h. In a few lines:
as §3

The test system of series [3] is Bone. The series can be described thus: Drug uptake in overnight fasted Sprague-Dawley rat bone at 9 to 11 MBq, iv at 55 to 115 mins by microPET analysis. The settings on record: in vivo. The format is ADME, organism-based, Bone element. In a few lines: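 Overnight-fasted female Sprague-Dawley rats under isoflurane were scanned by microPET/CT after tail-vein tracer. Dynamic acquisition over the upper thorax ran for 50 min, then a static whole-body scan from 55–115 min p.i. 2–5 rats per tracer; preliminary, representative images.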

For series [4], the system named is Bone. Put plainly: Drug uptake in overnight fasted Sprague-Dawley rat bone at 0.7 to 1.4 MBq, iv preincubated with POCA for 2 hrs before compound administration measured at 30 mins post treatment. Format: ADME, organism-based, Bone element. Particulars: in vivo, 0.5 h. Summed up: as §1
Series [5] concerns Muscle tissue. Put plainly: Biodistribution in overnight fasted Sprague-Dawley rat muscle organic fraction at 0.7 to 1.4 MBq, iv preincubated with POCA for 2 hrs before compound administration measured at 120 mins post treatment by Folch-type extraction method. Format: ADME, organism-based. Particulars: in vivo. Summed up: as §3
The subject of series [6] is Muscle tissue. Put plainly: Biodistribution in overnight fasted Sprague-Dawley rat muscle organic fraction at 0.7 to 1.4 MBq, iv at 30 mins by Folch-type extraction method. The format is ADME, organism-based. The settings on record: in vivo, 0.5 h. In a few lines:
as §3

Another series concerns Lung. Put plainly: Drug uptake in overnight fasted Sprague-Dawley rat lung at 0.7 to 1.4 MBq, iv at 120 mins. The format is ADME, organism-based. The settings on record: in vivo, 2 h. In a few lines: as §2
In series [7] the test system is Muscle tissue. The series can be described thus: Biodistribution in overnight fasted Sprague-Dawley rat muscle aqueous fraction at 0.7 to 1.4 MBq, iv preincubated with POCA for 2 hrs before compound administration measured at 30 mins post treatment by Folch-type extraction method. Particulars: in vivo, 0.5 h. Format: ADME, organism-based. Summed up: as §3
In a further series the test system is Brain. Put plainly: Drug uptake in overnight fasted Sprague-Dawley rat brain at 0.7 to 1.4 MBq, iv preincubated with POCA for 2 hrs before compound administration measured at 30 mins post treatment. Format: ADME, organism-based. The settings on record: in vivo, 0.5 h. In a few lines:
as §1

The subject of series [8] is Muscle tissue. The series can be described thus: Ratio of drug uptake in overnight fasted Sprague-Dawley rat muscle at 0.7 to 1.4 MBq, iv preincubated with POCA for 2 hrs before compound administration measured at 120 mins post treatment to drug uptake in overnight fasted Sprague-Dawley rat muscle at 0.7 to 1.4 MBq, iv at 120 mins. The format is ADME, organism-based. The settings on record: in vivo. In a few lines: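 Ratio of skeletal muscle uptake (% dose kg/g) 120 min after tail-vein tracer in rats given POCA 30 mg/kg i.p. 2 h beforehand to that in fasted control rats. Radioactivity was decay-corrected and normalized to tissue and body weight.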

Series [9] deals with Heart. The series can be described thus: Ratio of drug uptake in overnight fasted Sprague-Dawley rat heart at 0.7 to 1.4 MBq, iv at 30 mins to drug uptake in overnight fasted Sprague-Dawley rat heart at 0.7 to 1.4 MBq, iv preincubated with POCA for 2 hrs before compound administration measured at 30 mins post treatment. Format: ADME, organism-based. Particulars: in vivo, 0.5 h. In a few lines:
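Ratio of heart uptake (% dose kg/g) 30 min after tail-vein tracer in fasted control rats to that in rats given POCA 30 mg/kg i.p. 2 h before tracer. Tissue radioactivity was decay-corrected and weight-normalized.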

Series [10] relates to Heart. Put plainly: Metabolic stability in overnight fasted Sprague-Dawley rat heart at 9 to 11 MBq, iv measured at 55 to 115 mins by microPET analysis. Format: ADME, organism-based. The settings on record: in vivo.

On to `O=C(O)CCCCSCCCCCCCCCCCC[18F]`, for which the Drug uptake was 0.0241 %IDKg/g in the series on Blood; 0.4413 %IDKg/g with Heart [1]; 10.75% in the series on Liver; 16.49% in the series on Muscle tissue [2]; “Active” in the series with Bone [3]; 0.1037 %IDKg/g with Bone [4]. The Drug uptake was 59.27% in the series with Muscle tissue [5]; 44.55% in the series with Muscle tissue [6]; 0.0702 %IDKg/g in the series with Lung; 7.7% in the series with Muscle tissue [7]; 0.0879 %IDKg/g in the series with Brain. In the series on Muscle tissue [8], the Ratio is reported as 2.2.
In the case of `O=C(O)CCSCCCCCCCCCCCCCC[18F]`, the Drug uptake in the series on Blood is recorded as 0.0098 %IDKg/g; with Heart [1] it was 0.314 %IDKg/g; in the series on Liver, 31.69%; with Muscle tissue [2] it was 28.99%; with Bone [3], “Active”; with Bone [4] it was 0.2289 %IDKg/g. The Drug uptake in the series on Muscle tissue [5] was determined as 58.25%; in the series with Muscle tissue [6], 38.77%; in the series with Lung it was 0.0339 %IDKg/g; in the series with Muscle tissue [7], 25.8%; in the series on Brain, 0.0385 %IDKg/g. Moreover, the Ratio in the series with Heart [9] was found to be 1.7.
Regarding `O=C(O)CCSCCCCCCCCCCCC[18F]`, the Drug uptake with Blood was 0.0105 %IDKg/g; with Heart [1], 0.589 %IDKg/g; with Liver, 20.23%; in the series on Muscle tissue [2] it was 23.24%; in the series with Bone [3], “Active”; in the series on Bone [4], 0.179 %IDKg/g. Moreover, the Drug uptake in the series on Muscle tissue [5] was found to be 48.14%; in the series with Muscle tissue [6], 33.56%; in the series with Lung it was 0.0183 %IDKg/g; in the series on Muscle tissue [7] it was 25.13%; with Brain it was 0.04879 %IDKg/g. For the same compound, in the series with Muscle tissue [8], the Ratio worked out at 2.7.
For the compound `O=C(O)CCSCCCC/C=C\CCCCCCCC[18F]`, the Drug uptake is listed as 0.0185 %IDKg/g in the series with Blood; 0.7028 %IDKg/g in the series with Heart [1]; 16.3% with Liver; 18.79% with Muscle tissue [2]; “Active” in the series on Bone [3]; 0.1475 %IDKg/g in the series with Bone [4]. For the same compound, the Drug uptake came out at 53.25% with Muscle tissue [5]; 21.75% in the series on Muscle tissue [6]; 0.0228 %IDKg/g with Lung; 24.06% in the series on Muscle tissue [7]; 0.0368 %IDKg/g with Brain. Also, the Stability result with Heart [10] is “Stable”.

The values are drawn from ChEMBL document CHEMBL2177094, “Structure dependence of long-chain [18F]fluorothia fatty acids as myocardial fatty acid oxidation probes” (J Med Chem, 2012).
